{"source": "ChEMBL document CHEMBL4334554", "about": "“Structure-Guided Design of Substituted Biphenyl Butanoic Acid Derivatives as Neprilysin Inhibitors” (ACS Med Chem Lett, 2020)", "key": {"[1]": {"assay": "AUC (0 to 7 hrs) in Sprague-Dawley rat at 1 mg/kg, iv measured upto 24 hrs by HPLC-MS/MS analysis", "assay_type": "ADME, organism-based", "set-up": "time < 7 hr, dose 1 mg/kg, route intravenous", "details": "in vivo"}, "[2]": {"assay": "Clearance in Sprague-Dawley rat at 1 mg/kg, iv measured upto 24 hrs by HPLC-MS/MS analysis", "assay_type": "ADME, organism-based", "details": "in vivo"}, "[3]": {"assay": "Volume of distribution at steady state in Sprague-Dawley rat at 1 mg/kg, iv measured upto 24 hrs by HPLC-MS/MS analysis", "assay_type": "ADME, organism-based", "details": "in vivo, read-out: Vdss"}, "[4]": {"assay": "Terminal half life in Sprague-Dawley rat at 1 mg/kg, iv measured upto 24 hrs by HPLC-MS/MS analysis", "assay_type": "ADME, organism-based", "details": "in vivo, read-out: beta t1/2 (converted)"}, "[5]": {"assay": "Cmax in Sprague-Dawley rat at 3 mg/kg, po measured upto 24 hrs by HPLC-MS/MS analysis", "assay_type": "ADME, organism-based", "set-up": "dose 3 mg/kg, route oral", "details": "in vivo"}, "[6]": {"assay": "AUC (0 to 7 hrs) in Sprague-Dawley rat at 3 mg/kg, po measured upto 24 hrs by HPLC-MS/MS analysis", "assay_type": "ADME, organism-based", "set-up": "time < 7 hr, dose 3 mg/kg, route oral", "details": "in vivo"}, "[7]": {"assay": "Oral bioavailability in Sprague-Dawley rat at 3 mg/kg measured upto 24 hrs by HPLC-MS/MS analysis", "assay_type": "ADME, organism-based", "details": "in vivo"}, "[8]": {"assay": "Prodrug activation in rat"}, "[9]": {"assay": "Prodrug activation in dog", "set-up": "species or system Canis lupus familiaris"}, "[10]": {"assay": "Prodrug activation in monkey", "set-up": "species or system Macaca mulatta", "details": "rhesus monkey"}, "Rattus norvegicus [11]": {"system": "Rattus norvegicus", "assay": "In vivo inhibition of NEP in po dosed Sprague-Dawley rat assessed as increase in PANP level measured up to 8 hrs", "assay_type": "functional, organism-based", "outline": "(§1)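 ANP potentiation model in conscious, chronically cannulated adult male Sprague–Dawley rats. Rats received an IV infusion of rat ANP to saturate the clearance receptors, so that ANP was removed mainly by NEP. The ethyl ester prodrug was then dosed orally. Blood was sampled at baseline and at intervals up to 8 h. Plasma ANP was read as % baseline, alongside parent plasma levels.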"}, "Rattus norvegicus [12]": {"system": "Rattus norvegicus", "assay": "In vivo inhibition of NEP in Sprague-Dawley rat assessed as increase in PANP level at 30 mg/kg, po measured after 15 mins", "assay_type": "functional, organism-based", "outline": "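Conscious, chronically cannulated adult male Sprague–Dawley rats received an IV infusion of rat ANP to saturate natriuretic peptide clearance receptors, so ANP elimination relied mainly on NEP. The ethyl ester prodrug was then given orally at 30 mg/kg. Blood was drawn at baseline before dosing and at intervals up to 8 h, and plasma ANP was expressed as % baseline, with parallel PK.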"}, "[13]": {"assay": "Clearance in dog plasma", "assay_type": "ADME, cell-free, Canis lupus familiaris"}, "[14]": {"assay": "Clearance in monkey plasma", "assay_type": "ADME, cell-free, Macaca mulatta", "details": "rhesus monkey"}, "[15]": {"assay": "Apparent half life in dog", "assay_type": "ADME, Canis lupus familiaris", "details": "in vivo, read-out: t1/2(app) (converted)"}, "[16]": {"assay": "Apparent half life in monkey", "assay_type": "ADME, Macaca mulatta", "details": "rhesus monkey, in vivo; read-out: t1/2(app) (converted)"}, "[17]": {"assay": "Stability in rat liver microsomes assessed as intrinsic clearance", "assay_type": "ADME, Microsome", "details": "read-out: CLH"}, "[18]": {"assay": "Stability in human liver microsomes assessed as intrinsic clearance", "assay_type": "ADME, Microsome", "details": "read-out: CLH"}, "[19]": {"assay": "Intrinsic clearance in rat Hepatocyte assessed per million cells", "assay_type": "ADME, cell-based", "details": "hepatocytes, read-out: CLH"}, "[20]": {"assay": "Intrinsic clearance in human Hepatocyte assessed per million cells", "assay_type": "ADME, cell-based", "details": "hepatocytes, read-out: CLH"}, "[21]": {"assay": "Clearance in Sprague-Dawley rat at 1 mg/kg, iv", "assay_type": "ADME, organism-based", "details": "in vivo"}, "[22]": {"assay": "Volume of distribution in Sprague-Dawley rat at 1 mg/kg, iv", "assay_type": "ADME, organism-based", "details": "in vivo"}, "[23]": {"assay": "Half life in Sprague-Dawley rat at 1 mg/kg, iv", "assay_type": "ADME, organism-based", "details": "in vivo"}, "[24]": {"assay": "Oral bioavailability in Sprague-Dawley rat at 3 mg/kg", "assay_type": "ADME, organism-based", "details": "in vivo"}, "[25]": {"assay": "Plasma concentration in Sprague-Dawley rat at 30 mg/kg, po", "assay_type": "ADME, organism-based", "details": "in vivo", "outline": "as §1"}}, "note": "Active and inactive are the calls of the source. No cut-off for these calls is given here."}
{"smiles": "COc1ccc(Cl)cc1-c1ccc(C[C@H](CC(=O)O)NC(=O)CCC(=O)O)cc1", "values": [{"measurement": "AUC(0-t) at 7 h", "setting": "[1]", "value": 8.1, "unit": "µM·h"}, {"measurement": "clearance", "setting": "[2]", "value": 5, "unit": "mL/min/kg"}, {"measurement": "Vd", "setting": "[3]", "value": 0.1, "unit": "L/kg"}, {"measurement": "half-life", "setting": "[4]", "value": 1, "unit": "h"}]}
{"smiles": "CCOC(=O)C[C@@H](Cc1ccc(-c2cc(Cl)ccc2OC)cc1)NC(=O)CCC(=O)O", "values": [{"measurement": "Cmax", "setting": "[5]", "value": 5.38, "unit": "µM"}, {"measurement": "AUC(0-t) at 7 h", "setting": "[6]", "value": 5.63, "unit": "µM·h"}, {"measurement": "bioavailability", "setting": "[7]", "value": 25, "unit": "%"}]}
{"smiles": "CCOC(=O)C[C@@H](Cc1ccc(-c2cccc(Cl)c2)cc1)NC(=O)CCC(=O)O", "values": [{"measurement": "Cmax", "setting": "[5]", "value": 12.6, "unit": "µM"}, {"measurement": "AUC(0-t) at 7 h", "setting": "[6]", "value": 10.1, "unit": "µM·h"}, {"measurement": "bioavailability", "setting": "[7]", "value": 42, "unit": "%"}, {"measurement": "Activity", "setting": "[8]", "value": 99, "unit": "%"}, {"measurement": "Activity", "setting": "[9]", "value": 5, "unit": "%"}, {"measurement": "Activity", "setting": "[10]", "value": 69, "unit": "%"}, {"measurement": "inhibition", "setting": "Rattus norvegicus [11]", "value": "Dose-dependent effect"}]}
{"smiles": "CCOC(=O)[C@H](C)C[C@@H](Cc1ccc(-c2ccccc2)cc1)NC(=O)CCC(=O)O", "values": [{"measurement": "inhibition", "setting": "Rattus norvegicus [12]", "value": "Active"}]}
{"smiles": "O=C(O)CCC(=O)N[C@@H](CC(=O)O)Cc1ccc(-c2cccc(Cl)c2)cc1", "values": [{"measurement": "AUC(0-t) at 7 h", "setting": "[1]", "value": 8.73, "unit": "µM·h"}, {"measurement": "clearance", "setting": "[2]", "value": 5, "unit": "mL/min/kg"}, {"measurement": "Vd", "setting": "[3]", "value": 0.1, "unit": "L/kg"}, {"measurement": "half-life", "setting": "[4]", "value": 0.8, "unit": "h"}, {"measurement": "clearance", "setting": "[13]", "value": 29, "unit": "mL/min/kg"}, {"measurement": "clearance", "setting": "[14]", "value": 3, "unit": "mL/min/kg"}, {"measurement": "half-life", "setting": "[15]", "value": 0.8, "unit": "h"}, {"measurement": "half-life", "setting": "[16]", "value": 4, "unit": "h"}]}
{"smiles": "O=C(O)CCC(=O)N[C@@H](CC(=O)O)Cc1ccc(-c2ccccc2)cc1", "values": [{"measurement": "microsomal CLint", "setting": "[17]", "value": "< 3.42", "unit": "µL/min/mg"}, {"measurement": "microsomal CLint", "setting": "[18]", "value": "< 3.42", "unit": "µL/min/mg"}, {"measurement": "hepatocyte CLint", "setting": "[19]", "value": 2.1, "unit": "µL/min/1e6 cells"}, {"measurement": "hepatocyte CLint", "setting": "[20]", "value": 0.68, "unit": "µL/min/1e6 cells"}, {"measurement": "clearance", "setting": "[21]", "value": 11, "unit": "mL/min/kg"}, {"measurement": "Vd", "setting": "[22]", "value": 0.2, "unit": "L/kg"}, {"measurement": "half-life", "setting": "[23]", "value": 2.5, "unit": "h"}, {"measurement": "bioavailability", "setting": "[24]", "value": 66, "unit": "%"}, {"measurement": "inhibition", "setting": "Rattus norvegicus [12]", "value": "Active"}, {"measurement": "concentration", "setting": "[25]", "value": "> 2", "unit": "µM"}]}
